Reference: ChEMBL document CHEMBL5104115, “Design, synthesis of novel triptolide-glucose conjugates targeting glucose Transporter-1 and their selective antitumor effect” (Eur J Med Chem, 2022)
The source made the active and inactive calls. The calls are words filed in the database; no cut-off is given here.

Assays:
[1] = Octanol-water partition coefficient, logD of the compound in PBS at pH 7.4 by liquid chromatography based mass spectrometric analysis; assay type: physicochemical
Outline: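 Shake-flask method: 3.0 mg compound dissolved in PBS-saturated n-octanol and rotated 24 h at room temperature. The octanol phase was then mixed with octanol-saturated PBS, rotated another 24 h and centrifuged. Both phases quantified by LC-MS against a standard curve, and log P = log(C octanol/C water).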

[2] = test system: SW-620; assay: Cytotoxicity against human SW-620 cells incubated for 72 hrs by MTT assay; assay type: functional, cell-based; settings: SW-620, 72 h
Outline: (§1)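 Cells seeded at 4000/well, incubated overnight, then exposed to a range of concentrations, or DMSO vehicle, for 72 h. MTT (5 mg/mL solution) added for 4 h and formazan dissolved in DMSO. Absorbance read at 570 nm, and IC50 derived from the curves. Tumor lines were grown in RPMI 1640; HUVEC, HaCaT and LO2 were grown in DMEM, each with 10% FBS at 37 °C and 5% CO2.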

[3] = test system: MDA-MB-231; assay: Cytotoxicity against human MDA-MB-231 cells incubated for 72 hrs by MTT assay; assay type: functional, cell-based; settings: MDA-MB-231, 72 h; outline: as §1
[4] = test system: HCT-116; assay: Cytotoxicity against human HCT-116 cells incubated for 72 hrs by MTT assay; assay type: functional, cell-based; settings: HCT-116, 72 h; outline: as §1
[5] = test system: NCI-H1975; assay: Cytotoxicity against human NCI-H1975 cells incubated for 72 hrs by MTT assay; assay type: functional, cell-based; settings: NCI-H1975, 72 h; outline: as §1
[6] = Cytotoxicity against human HaCaT cells incubated for 72 hrs by MTT assay; assay type: toxicity, cell-based; outline: as §1
[7] = test system: NCI-H1975; assay: Cytotoxicity against Glut1 knocked down human NCI-H1975 cells transfected with KDV assessed as decrease in cell viability incubated for 72 hrs by MTT assay; assay type: functional, cell-based; settings: NCI-H1975, 72 h
Outline: (§2)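 Stable Glut-1 knockdown (KD1, KD2, vector KD V) or overexpression (OE, vector OE V) NCI-H1975 cells made by 12 h lentiviral infection, 72 h culture, then 14 days puromycin selection; Glut-1 confirmed by Western blot. Cells seeded at 4000/well overnight, dosed over a concentration range or DMSO for 72 h. MTT read at 570 nm; IC50 from ≥3 replicates.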

[8] = test system: NCI-H1975; assay: Cytotoxicity against human NCI-H1975 cells transfected with OE V overexpressing Glut1assessed as decrease in cell viability incubated for 72 hrs by MTT assay; assay type: functional, cell-based; settings: NCI-H1975, 72 h; outline: as §2
[9] = test system: NCI-H1975; assay: Cytotoxicity against human NCI-H1975 cells transfected with OE overexpressing Glut1assessed as decrease in cell viability incubated for 72 hrs by MTT assay; assay type: functional, cell-based; settings: NCI-H1975, 72 h; outline: as §2
[10] = test system: NCI-H460; assay: Induction of apoptosis in human NCI-H460 cells assessed as viable cells at 1 uM measured after 48 hrs by Annexin V-FITC/PI staining method (reference value: 86.7%); assay type: functional; settings: read-out: Activity
[11] = test system: NCI-H460; assay: Induction of apoptosis in human NCI-H460 cells assessed as early apoptotic cells at 1 uM measured after 48 hrs by Annexin V-FITC/PI staining method (reference value: 3.26%); assay type: functional
[12] = test system: NCI-H460; assay: Induction of apoptosis in human NCI-H460 cells assessed as late apoptotic cells at 1 uM measured after 48 hrs by Annexin V-FITC/PI staining method (reference value: 8.47%); assay type: functional
[13] = test system: NCI-H460; assay: Induction of apoptosis in human NCI-H460 cells assessed as necrotic cells at 1 uM measured after 48 hrs by Annexin V-FITC/PI staining method (reference value: 1.62%); assay type: functional
[14] = test system: NCI-H460; assay: Induction of ROS accumulation in human NCI-H460 cells measured upto 20 uM after 42 to 48 hrs by DCFH-DA staining based flow cytometric analysis; assay type: functional, cell-based; settings: time 42-48 hrs
Outline: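 NCI-H460 cells exposed 42 h or 48 h. Cells suspended in 1% BSA DPBS, loaded with DCFH-DA (0.2 µL of 10 mM stock per 200 µL) for 30 min in the dark, washed, analyzed by flow cytometry. DCF fluorescence expressed as percentage relative to untreated control from histograms, ≥3 replicates.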

[15] = Stability in mouse serum assessed as unchanged fraction measured after 72 hrs by HPLC analysis relative to control; assay type: ADME, cell-free; settings: read-out: Stability
Outline: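 15 µM test agent incubated with human or mouse serum at 37 °C for 0, 0.5, 1, 8, 12, 18, 60 and 72 h. Samples stored at −80 °C, protein precipitated with 200 µL methanol, vortexed and sonicated 5 min. Intact agent and released triptolide measured by HPLC at 220 nm, in duplicate.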

[16] = AUC (0 to 3 hrs) in NCI-H1975 tumor bearing nude mouse model serum at 1 mg/kg, iv; assay type: ADME, organism-based; set-up: time < 3 hr, dose 1 mg/kg, route iv
[17] = Stability in NCI-H1975 tumor bearing nude mouse model plasma at 1 mg/kg, iv; assay type: ADME, organism-based; settings: in vivo
[18] = Drug distribution in NCI-H1975 tumor bearing nude mouse model assessed as tumor to lung ratio of triptolide metabolite at 2 mg/kg, iv by LC-MS analysis; assay type: ADME, organism-based; settings: in vivo
Outline: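 NCI-H1975 xenograft mice, tumors about 500 mm3, 3 per group, fasted 12 h with water available. Given 2 mg/kg iv and sacrificed 1 h later. Heart, liver, lung, kidney and tumor weighed and flash-frozen. 1.0 g tissue homogenized in 2.0 mL saline, methanol-precipitated, reconstituted. Parent, triptolide succinate and triptolide measured by LC-MS; tumor/organ ratios calculated.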

[19] = Toxicity in BALB/c nude mouse xenografted with human NCI-H1975 cells assessed as diarrhea at 1 to 2 mg/kg administered ip, qd for 2 weeks; settings: in vivo, 336 h
[20] = Toxicity in BALB/c nude mouse xenografted with human NCI-H1975 cells assessed as reduction of cytoplasmic nuclei at 2 mg/kg administered ip, qd for 2 weeks; settings: in vivo, 336 h
[21] = Toxicity in BALB/c nude mouse xenografted with human NCI-H1975 cells assessed as morphological change in lung at 1 to 2 mg/kg administered ip, qd for 2 weeks; settings: in vivo, 336 h
[22] = test system: NCI-H1975 (Homo sapiens); assay: Antineoplastic activity against human NCI-H1975 cells xenografted in BALB/c nude mouse assessed as tumor growth inhibition at 1 to 2 mg/kg, ip, qd for 2 weeks; settings: dose 1-2 mg/kg
[23] = Toxicity in BALB/c nude mouse xenografted with human NCI-H1975 cells assessed as morphological change in heart at 1 to 2 mg/kg administered ip, qd for 2 weeks; settings: in vivo, 336 h
[24] = Toxicity in BALB/c nude mouse xenografted with human NCI-H1975 cells assessed as morphological change in liver at 1 to 2 mg/kg administered ip, qd for 2 weeks; settings: in vivo, 336 h
[25] = Toxicity in BALB/c nude mouse xenografted with human NCI-H1975 cells assessed as morphological change in kidney at 1 to 2 mg/kg administered ip, qd for 2 weeks; settings: in vivo, 336 h
[26] = Toxicity in BALB/c nude mouse xenografted with human NCI-H1975 cells assessed as degeneration of inter tube connective tissue at 2 mg/kg administered ip, qd for 2 weeks; settings: in vivo, 336 h

For `CC(C)[C@]12O[C@H]1[C@@H]1O[C@]13[C@]1(O[C@H]1C[C@H]1C4=C(CC[C@@]13C)C(=O)OC4)[C@@H]2OC(=O)CCC(=O)O[C@H]1C(O)O[C@H](CO)[C@@H](O)[C@@H]1O` (stereo partly specified), the logD [1] was -0.347, the IC50 [2] was 1.73 µM and the IC50 [3] was 1.97 µM. It also gave an IC50 [4] of 1.95 µM, an IC50 [5] of 2.04 µM and an IC50 at 72 h [6] of 6.54 µM. For the same molecule, the IC50 [7] was 2.87 µM, the IC50 [8] was 5.27 µM and the IC50 [9] was 2.44 µM. The viability at 1 µM [10] was 84.6%, the Activity [11] was 7.09% and the Activity [12] was 7.68%. For the same molecule, the Activity [13] was 0.85%, the Activity [14] was “Active” and the remaining at 72 h [15] was 66%. For the same molecule, the AUC(0-t) at 3 h [16] was 83.6 µM·h, the Stability [17] was “Unstable” and the Ratio [18] was 15.5. For the same molecule, the Activity [19] was “Non-Toxic”, the Activity [20] was “Toxic” and the Activity [21] was “Non-Toxic”. The Activity [22] was “Active”, the Activity [23] was “Non-Toxic” and the Activity [24] was “Non-Toxic”. The Activity [25] was “Non-Toxic” and the Activity [26] was “Toxic”.
